From ChEMBL document CHEMBL1140728, “Synthesis and biological activity of human neuropeptide S analogues modified in position 2” (J Med Chem, 2008) come the findings set out here.

The term Emax denotes the maximal effect, on the per cent scale that the assay sets. The term EC50 denotes the concentration at which the effect is half-maximal.

Non-standard residues stand in square brackets, D forms with d. Residues, ends and D or L forms follow the SMILES beside them. Phe(4-CF3) = N[C@@H](Cc1ccc(C(F)(F)F)cc1)C(=O)O; Bip = N[C@@H](Cc1ccc(-c2ccccc2)cc1)C(=O)O; Phe(4-Br) = N[C@@H](Cc1ccc(Br)cc1)C(=O)O; Phe(4-CN) = N#Cc1ccc(C[C@H](N)C(=O)O)cc1; Phe(4-Cl) = N[C@@H](Cc1ccc(Cl)cc1)C(=O)O; Phe(4-F) = N[C@@H](Cc1ccc(F)cc1)C(=O)O; Phe(4-I) = N[C@@H](Cc1ccc(I)cc1)C(=O)O; 1Nal = N[C@@H](Cc1cccc2ccccc12)C(=O)O; Atc(2S) = N[C@@]1(C(=O)O)CCc2ccccc2C1; Phe(2-Me) = Cc1ccccc1C[C@H](N)C(=O)O; Cha = N[C@@H](CC1CCCCC1)C(=O)O; Aic = NC1(C(=O)O)Cc2ccccc2C1; Nphe = O=C(O)CNCc1ccccc1

The target in experiment [1] is T1, Neuropeptide S receptor (Mus musculus) (UniProt Q8BZP8).
T1 sequence (whole entry): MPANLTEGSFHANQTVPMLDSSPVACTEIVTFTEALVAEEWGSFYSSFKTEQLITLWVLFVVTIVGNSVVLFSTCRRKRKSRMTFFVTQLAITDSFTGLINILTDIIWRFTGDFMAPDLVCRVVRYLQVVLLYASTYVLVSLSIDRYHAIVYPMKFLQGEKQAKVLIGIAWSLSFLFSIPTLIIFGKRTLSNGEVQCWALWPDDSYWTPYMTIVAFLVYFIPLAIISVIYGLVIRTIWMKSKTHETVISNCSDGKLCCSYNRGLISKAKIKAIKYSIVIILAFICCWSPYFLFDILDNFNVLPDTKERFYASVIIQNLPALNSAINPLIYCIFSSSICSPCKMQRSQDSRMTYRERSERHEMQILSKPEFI
Put plainly: Agonist activity at mouse recombinant NPS receptor expressed in HEK293 cells assessed as intracellular calcium mobilization relative to baseline. The class given is functional, cell-based. In a few lines: (§1)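 HEK293 cells stably expressing mouse NPSR, kept in DMEM with 10% FBS, 2 mM L-glutamine and hygromycin (100 mg/L), were seeded at 50 000 cells/well. Next day they were loaded with Fluo-4 AM (3 µmol), probenecid (2.5 mmol) and 0.01% pluronic acid for 30 min at 37 °C. Agonist dilutions in HBSS/HEPES with 0.02% BSA were added, and FlexStation II fluorescence was read at 22 °C.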
On the technique in general: Calcium assays in cells follow changes in intracellular calcium, usually with a dye or a luminescent sensor.

Another experiment has as its target T2, Neuropeptide S receptor (Mus musculus, UniProt Q8BZP8).
T2 sequence (Q8BZP8 whole entry): T1 sequence (whole entry)
Kind of experiment: Agonist activity at mouse recombinant NPS receptor expressed in HEK293 cells assessed as intracellular calcium mobilization. The class given is functional, cell-based. The procedure, abridged:
as §1

As to `CSCC[C@H](NC(=O)CNC(=O)[C@@H](NC(=O)CNC(=O)[C@@H](NC(=O)CNC(=O)[C@H](CC(N)=O)NC(=O)[C@H](CCCNC(=N)N)NC(=O)[C@H](Cc1cccc2ccccc12)NC(=O)[C@@H](N)CO)C(C)C)[C@@H](C)O)C(=O)N[C@@H](CCCCN)C(=O)N[C@@H](CCCCN)C(=O)N[C@H](C(=O)N[C@@H](CO)C(=O)N[C@@H](Cc1ccccc1)C(=O)N[C@@H](CCC(N)=O)C(=O)N[C@@H](CCCNC(=N)N)C(=O)N[C@@H](C)C(=O)N[C@@H](CCCCN)C(=O)N[C@@H](CO)C(=O)O)[C@@H](C)O` (H-S[1Nal]RNGVGTGMKKTSFQRAKS-OH), the maximal effect (Emax) in experiment [1] is 232%. On Neuropeptide S receptor, the EC50 is 1.95 nM.
Taken in the same sequence, the figures for `CSCC[C@H](NC(=O)CNC(=O)[C@@H](NC(=O)CNC(=O)[C@@H](NC(=O)CNC(=O)[C@H](CC(N)=O)NC(=O)[C@H](CCCNC(=N)N)NC(=O)C1(NC(=O)[C@@H](N)CO)Cc2ccccc2C1)C(C)C)[C@@H](C)O)C(=O)N[C@@H](CCCCN)C(=O)N[C@@H](CCCCN)C(=O)N[C@H](C(=O)N[C@@H](CO)C(=O)N[C@@H](Cc1ccccc1)C(=O)N[C@@H](CCC(N)=O)C(=O)N[C@@H](CCCNC(=N)N)C(=O)N[C@@H](C)C(=O)N[C@@H](CCCCN)C(=O)N[C@@H](CO)C(=O)O)[C@@H](C)O` (H-S[Aic]RNGVGTGMKKTSFQRAKS-OH) were 211% and 33.9 nM.
As to `CSCC[C@H](NC(=O)CNC(=O)[C@@H](NC(=O)CNC(=O)[C@@H](NC(=O)CNC(=O)[C@H](CC(N)=O)NC(=O)[C@H](CCCNC(=N)N)NC(=O)[C@]1(NC(=O)[C@@H](N)CO)CCc2ccccc2C1)C(C)C)[C@@H](C)O)C(=O)N[C@@H](CCCCN)C(=O)N[C@@H](CCCCN)C(=O)N[C@H](C(=O)N[C@@H](CO)C(=O)N[C@@H](Cc1ccccc1)C(=O)N[C@@H](CCC(N)=O)C(=O)N[C@@H](CCCNC(=N)N)C(=O)N[C@@H](C)C(=O)N[C@@H](CCCCN)C(=O)N[C@@H](CO)C(=O)O)[C@@H](C)O` (H-S[Atc(2S)]RNGVGTGMKKTSFQRAKS-OH), in experiment [1], the Emax was determined as 257%. In addition, on Neuropeptide S receptor, the EC50 was 11.2 nM.
For the compound `CSCC[C@H](NC(=O)CNC(=O)[C@@H](NC(=O)CNC(=O)[C@@H](NC(=O)CNC(=O)[C@H](CC(N)=O)NC(=O)[C@H](CCCNC(=N)N)NC(=O)[C@H](Cc1ccc(-c2ccccc2)cc1)NC(=O)[C@@H](N)CO)C(C)C)[C@@H](C)O)C(=O)N[C@@H](CCCCN)C(=O)N[C@@H](CCCCN)C(=O)N[C@H](C(=O)N[C@@H](CO)C(=O)N[C@@H](Cc1ccccc1)C(=O)N[C@@H](CCC(N)=O)C(=O)N[C@@H](CCCNC(=N)N)C(=O)N[C@@H](C)C(=O)N[C@@H](CCCCN)C(=O)N[C@@H](CO)C(=O)O)[C@@H](C)O` (H-S[Bip]RNGVGTGMKKTSFQRAKS-OH), the Emax in experiment [1] was 170%. In addition, the concentration for a half-maximal effect (EC50) on Neuropeptide S receptor was 20 nM.
For the compound `CSCC[C@H](NC(=O)CNC(=O)[C@@H](NC(=O)CNC(=O)[C@@H](NC(=O)CNC(=O)[C@H](CC(N)=O)NC(=O)[C@H](CCCNC(=N)N)NC(=O)[C@H](CC1CCCCC1)NC(=O)[C@@H](N)CO)C(C)C)[C@@H](C)O)C(=O)N[C@@H](CCCCN)C(=O)N[C@@H](CCCCN)C(=O)N[C@H](C(=O)N[C@@H](CO)C(=O)N[C@@H](Cc1ccccc1)C(=O)N[C@@H](CCC(N)=O)C(=O)N[C@@H](CCCNC(=N)N)C(=O)N[C@@H](C)C(=O)N[C@@H](CCCCN)C(=O)N[C@@H](CO)C(=O)O)[C@@H](C)O` (H-S[Cha]RNGVGTGMKKTSFQRAKS-OH), the maximal response (Emax) in experiment [1] stood at 221%. Also, at Neuropeptide S receptor, the EC50 was 1.35 nM.
As to `CSCC[C@H](NC(=O)CNC(=O)[C@@H](NC(=O)CNC(=O)[C@@H](NC(=O)CNC(=O)[C@H](CC(N)=O)NC(=O)[C@H](CCCNC(=N)N)NC(=O)CN(Cc1ccccc1)C(=O)[C@@H](N)CO)C(C)C)[C@@H](C)O)C(=O)N[C@@H](CCCCN)C(=O)N[C@@H](CCCCN)C(=O)N[C@H](C(=O)N[C@@H](CO)C(=O)N[C@@H](Cc1ccccc1)C(=O)N[C@@H](CCC(N)=O)C(=O)N[C@@H](CCCNC(=N)N)C(=O)N[C@@H](C)C(=O)N[C@@H](CCCCN)C(=O)N[C@@H](CO)C(=O)O)[C@@H](C)O` (H-S[Nphe]RNGVGTGMKKTSFQRAKS-OH), in experiment [1], the Emax was determined as 246%. For the same compound, at Neuropeptide S receptor, the EC50 is 15.5 nM.
Turning to `CSCC[C@H](NC(=O)CNC(=O)[C@@H](NC(=O)CNC(=O)[C@@H](NC(=O)CNC(=O)[C@H](CC(N)=O)NC(=O)[C@H](CCCNC(=N)N)NC(=O)[C@H](Cc1ccccc1C)NC(=O)[C@@H](N)CO)C(C)C)[C@@H](C)O)C(=O)N[C@@H](CCCCN)C(=O)N[C@@H](CCCCN)C(=O)N[C@H](C(=O)N[C@@H](CO)C(=O)N[C@@H](Cc1ccccc1)C(=O)N[C@@H](CCC(N)=O)C(=O)N[C@@H](CCCNC(=N)N)C(=O)N[C@@H](C)C(=O)N[C@@H](CCCCN)C(=O)N[C@@H](CO)C(=O)O)[C@@H](C)O` (H-S[Phe(2-Me)]RNGVGTGMKKTSFQRAKS-OH), the Emax in experiment [1] worked out at 222%. At Neuropeptide S receptor, the concentration giving a half-maximal response (EC50) was 1.86 nM.
For the compound `CSCC[C@H](NC(=O)CNC(=O)[C@@H](NC(=O)CNC(=O)[C@@H](NC(=O)CNC(=O)[C@H](CC(N)=O)NC(=O)[C@H](CCCNC(=N)N)NC(=O)[C@H](Cc1ccc(Br)cc1)NC(=O)[C@@H](N)CO)C(C)C)[C@@H](C)O)C(=O)N[C@@H](CCCCN)C(=O)N[C@@H](CCCCN)C(=O)N[C@H](C(=O)N[C@@H](CO)C(=O)N[C@@H](Cc1ccccc1)C(=O)N[C@@H](CCC(N)=O)C(=O)N[C@@H](CCCNC(=N)N)C(=O)N[C@@H](C)C(=O)N[C@@H](CCCCN)C(=O)N[C@@H](CO)C(=O)O)[C@@H](C)O` (H-S[Phe(4-Br)]RNGVGTGMKKTSFQRAKS-OH), in experiment [1], the maximal response (Emax) amounted to 309%. Moreover, the half-maximal effective concentration (EC50) at Neuropeptide S receptor is 0.646 nM.
Take `CSCC[C@H](NC(=O)CNC(=O)[C@@H](NC(=O)CNC(=O)[C@@H](NC(=O)CNC(=O)[C@H](CC(N)=O)NC(=O)[C@H](CCCNC(=N)N)NC(=O)[C@H](Cc1ccc(C(F)(F)F)cc1)NC(=O)[C@@H](N)CO)C(C)C)[C@@H](C)O)C(=O)N[C@@H](CCCCN)C(=O)N[C@@H](CCCCN)C(=O)N[C@H](C(=O)N[C@@H](CO)C(=O)N[C@@H](Cc1ccccc1)C(=O)N[C@@H](CCC(N)=O)C(=O)N[C@@H](CCCNC(=N)N)C(=O)N[C@@H](C)C(=O)N[C@@H](CCCCN)C(=O)N[C@@H](CO)C(=O)O)[C@@H](C)O` (H-S[Phe(4-CF3)]RNGVGTGMKKTSFQRAKS-OH): the Emax in experiment [1] came to 286%. On Neuropeptide S receptor, the 50% effective concentration (EC50) was 2.57 nM.
For the compound `CSCC[C@H](NC(=O)CNC(=O)[C@@H](NC(=O)CNC(=O)[C@@H](NC(=O)CNC(=O)[C@H](CC(N)=O)NC(=O)[C@H](CCCNC(=N)N)NC(=O)[C@H](Cc1ccc(C#N)cc1)NC(=O)[C@@H](N)CO)C(C)C)[C@@H](C)O)C(=O)N[C@@H](CCCCN)C(=O)N[C@@H](CCCCN)C(=O)N[C@H](C(=O)N[C@@H](CO)C(=O)N[C@@H](Cc1ccccc1)C(=O)N[C@@H](CCC(N)=O)C(=O)N[C@@H](CCCNC(=N)N)C(=O)N[C@@H](C)C(=O)N[C@@H](CCCCN)C(=O)N[C@@H](CO)C(=O)O)[C@@H](C)O` (H-S[Phe(4-CN)]RNGVGTGMKKTSFQRAKS-OH), the Emax in experiment [1] was determined as 296%. Besides, the concentration for a half-maximal effect (EC50) at Neuropeptide S receptor was 3.31 nM.
For `CSCC[C@H](NC(=O)CNC(=O)[C@@H](NC(=O)CNC(=O)[C@@H](NC(=O)CNC(=O)[C@H](CC(N)=O)NC(=O)[C@H](CCCNC(=N)N)NC(=O)[C@H](Cc1ccc(Cl)cc1)NC(=O)[C@@H](N)CO)C(C)C)[C@@H](C)O)C(=O)N[C@@H](CCCCN)C(=O)N[C@@H](CCCCN)C(=O)N[C@H](C(=O)N[C@@H](CO)C(=O)N[C@@H](Cc1ccccc1)C(=O)N[C@@H](CCC(N)=O)C(=O)N[C@@H](CCCNC(=N)N)C(=O)N[C@@H](C)C(=O)N[C@@H](CCCCN)C(=O)N[C@@H](CO)C(=O)O)[C@@H](C)O` (H-S[Phe(4-Cl)]RNGVGTGMKKTSFQRAKS-OH), in that order: 298% and 0.708 nM.
Consider `CSCC[C@H](NC(=O)CNC(=O)[C@@H](NC(=O)CNC(=O)[C@@H](NC(=O)CNC(=O)[C@H](CC(N)=O)NC(=O)[C@H](CCCNC(=N)N)NC(=O)[C@H](Cc1ccc(F)cc1)NC(=O)[C@@H](N)CO)C(C)C)[C@@H](C)O)C(=O)N[C@@H](CCCCN)C(=O)N[C@@H](CCCCN)C(=O)N[C@H](C(=O)N[C@@H](CO)C(=O)N[C@@H](Cc1ccccc1)C(=O)N[C@@H](CCC(N)=O)C(=O)N[C@@H](CCCNC(=N)N)C(=O)N[C@@H](C)C(=O)N[C@@H](CCCCN)C(=O)N[C@@H](CO)C(=O)O)[C@@H](C)O` (H-S[Phe(4-F)]RNGVGTGMKKTSFQRAKS-OH), for which the Emax in experiment [1] worked out at 291%. Besides, the EC50 on Neuropeptide S receptor was 1.1 nM.
Consider `CSCC[C@H](NC(=O)CNC(=O)[C@@H](NC(=O)CNC(=O)[C@@H](NC(=O)CNC(=O)[C@H](CC(N)=O)NC(=O)[C@H](CCCNC(=N)N)NC(=O)[C@H](Cc1ccc(I)cc1)NC(=O)[C@@H](N)CO)C(C)C)[C@@H](C)O)C(=O)N[C@@H](CCCCN)C(=O)N[C@@H](CCCCN)C(=O)N[C@H](C(=O)N[C@@H](CO)C(=O)N[C@@H](Cc1ccccc1)C(=O)N[C@@H](CCC(N)=O)C(=O)N[C@@H](CCCNC(=N)N)C(=O)N[C@@H](C)C(=O)N[C@@H](CCCCN)C(=O)N[C@@H](CO)C(=O)O)[C@@H](C)O` (H-S[Phe(4-I)]RNGVGTGMKKTSFQRAKS-OH), for which the Emax in experiment [1] was 243%. The EC50 at Neuropeptide S receptor was 1.78 nM.
